Bioassay records as filed in PubChem BioAssay.
SENP8 block-1: SENP8 (human) protease inhibition; hit rate 0.64% among 360,000; AID 602440; Q96LD8; recombinant SENP8, Nedd8 substrate fluorescence; inhibition, % at 20 µM; in the data active = inhibition mostly above about 40%, no sharp cut-off; inactive = mostly below about 27%
Target sequence (Q96LD8 whole entry, looked up): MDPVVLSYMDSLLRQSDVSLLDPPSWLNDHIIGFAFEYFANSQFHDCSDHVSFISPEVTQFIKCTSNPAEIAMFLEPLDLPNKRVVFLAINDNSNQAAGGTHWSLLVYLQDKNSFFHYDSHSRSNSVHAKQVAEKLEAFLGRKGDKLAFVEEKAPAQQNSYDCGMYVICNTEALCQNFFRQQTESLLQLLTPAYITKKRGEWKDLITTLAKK
SENP1 inh: SENP1 (human) catalytic domain inhibition; recombinant SENP1 catalytic domain, CyPet-SUMO1-YPet FRET cleavage; inhibition, % at 10 µM; hit rate 0.21% among 360,000;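 active = inhibition at least 30% at 10 µM, raw YFP signal under a set limit, fluorescence ratio 0.5 to 1.5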;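 note: 0% = enzyme with DMSO and 100% = no enzyme wells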
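Test system: recombinant human SENP1 catalytic domain, His6-tagged / Medium: pH 8 Tris buffer with EDTA, NaCl, BME, BSA, NP40, catalase / Also added: SUMO1 FRET substrate flanked by Cypet and Ypet, 25 nM / Times: 50 min reaction at room temperature / Signal: FRET, CFP and YFP emission / Control set: no-enzyme low control and enzyme-plus-DMSO high control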
SENP6 inh: blocks the human protease SENP6 | Recombinant SENP6 catalytic domain, aminoluciferin luminescence | hit rate 1.8% among 330,000 | Q9GZR1 | inhibition, % at 10 µM;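 active = inhibition above about 50% at the single tested dose, limit read from the data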;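 note: plate controls were DMSO wells with enzyme for no effect and DMSO wells lacking enzyme for full effect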
SENP8 block-2: blocks the human protease SENP8; purified SENP8, Z-RLRGG-aminoluciferin cleavage, luminescence; hit rate 1.2% among 330,000; inhibition, % at 10 µM; Q96LD8; in the data active = inhibition above about 50%
SENP7 inh: SENP7 protease inhibition; recombinant SENP7, Z-RLRGG-aminoluciferin luminescence, 40 min; inhibition, % at 5 µM; hit rate 1.5% among 330,000;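 active = inhibition above about 50% at the single test dose, limit read from the data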;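 note: plate controls were DMSO with enzyme for no effect and no enzyme buffer wells for full effect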
Target sequence (Q9BQF6 706-1050 limits assumed): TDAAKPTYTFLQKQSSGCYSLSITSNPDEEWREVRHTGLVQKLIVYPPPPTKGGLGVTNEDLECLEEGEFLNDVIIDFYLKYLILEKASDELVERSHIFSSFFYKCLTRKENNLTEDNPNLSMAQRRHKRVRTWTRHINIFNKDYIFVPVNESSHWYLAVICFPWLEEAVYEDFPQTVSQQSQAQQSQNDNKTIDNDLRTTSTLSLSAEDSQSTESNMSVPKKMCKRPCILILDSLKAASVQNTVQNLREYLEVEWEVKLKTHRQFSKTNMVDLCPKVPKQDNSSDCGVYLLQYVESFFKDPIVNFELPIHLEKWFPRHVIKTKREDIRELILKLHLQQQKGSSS
SENP8 conf: confirmation of human SENP8 protease inhibitors; hit rate 40% among 6,200; Recombinant SENP8, Z-RLRGG-aminoluciferin luminescence, 60 min; AID 488912; shares compounds with SENP7 inh; inhibition, % at 12.5 µM;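 active = mean inhibition across replicates above about 50%, limit read from the data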
SENP6 confirm: confirmation of human SENP6 protease inhibitors; shares compounds with SENP7 inh; recombinant SENP6, Z-RLRGG-aminoluciferin luminescence; inhibition, % at 12.5 µM; hit rate 58% among 6,200
SENP7 conf: human SENP7 inhibition, confirmed. shares compounds with SENP7 inh. recombinant SENP7, Z-RLRGG-aminoluciferin luminescence, 40 min. inhibition, % at 12.5 µM. hit rate 69% among 6,200. AID 488917
Casp3 SENP sel: caspase-3 inhibition (SENP selectivity assay) | shares compounds with SENP7 inh | purified caspase-3, Z-DEVD-aminoluciferin luminescence, 60 min | inhibition, % at 12.5 µM | hit rate 60% among 6,200;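 active = mean inhibition above about 50%, limit read from the data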;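 note: plate controls were enzyme with DMSO for no effect and wells without caspase-3 for full effect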
Target sequence (P42574 28-227 limits assumed): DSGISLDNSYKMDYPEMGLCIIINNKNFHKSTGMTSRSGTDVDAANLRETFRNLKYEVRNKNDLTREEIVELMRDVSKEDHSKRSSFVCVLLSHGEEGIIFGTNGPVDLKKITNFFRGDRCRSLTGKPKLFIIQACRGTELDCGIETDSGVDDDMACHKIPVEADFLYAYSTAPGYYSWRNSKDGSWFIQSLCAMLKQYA
SENP luc ctr: luminescence interference (SENP counter-screen); AID 488919; shares compounds with SENP7 inh; Pre-incubated SENP8/Z-RLRGG-aminoluciferin, luciferase luminescence interference; hit rate 39% among 6,200; inhibition, % at 12.5 µM;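 active = mean inhibition above about 50% when retested at one dose, limit read from the data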;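 note: plate controls were DMSO wells with completed reaction for no effect and substrate without enzyme for full effect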
Numbers without * were called inactive; i = inactive; x = no result given. Most compounds without a hit are left out; they make up all but 2.5% or so of the library.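 Rule for the calls, unless noted: active = mean inhibition above about 50% in the one-dose retest (limit read from the data); inactive = the rest.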

SMILES | SENP8 block-1 | SENP1 inh | SENP6 inh | SENP8 block-2 | SENP7 inh | SENP8 conf | SENP6 confirm | SENP7 conf | Casp3 SENP sel | SENP luc ctr
O=C(O)c1ncc(-c2ccccc2)cn1 | 14.7 | 0.6 | -17.5 | -8.1 | -6.4 | x | x | x | x | x
Cc1ccc(NC(=O)C2C3C=CC4(O3)C2C(=O)N(CCCN2CCCCC2)C4C(=O)NC2CCCCC2)cc1C (stereo not drawn) | 19.0 | 3.2 | -18.9 | -6.8 | -3.7 | x | x | x | x | x
CCCCCc1c(CC)ncn1CCc1ccccc1OC | 10.3 | -3.8 | x | x | x | x | x | x | x | x
COc1ccc(N=Nc2cc(C)ccc2O)cc1 | -10.6 | 3.9 | 8.8 | 95.7* | 98.7* | 84.5* | 97.4* | 102.1* | 91.9* | 92.4*
Cc1cc(Br)cc(C=Nc2ccc(N3CCOCC3)cc2)c1O | 37.2 | 87.2 | 29.2 | -6.5 | 72.7* | 11.6 | 12.3 | -0.6 | 28.7 | 2.9
O=C(O)COc1ccc(/C=C/c2nc(-c3ccccc3O)n[nH]2)cc1 | -49.5 | 0.8 | 86.9* | 67.0* | 69.1* | 84.2* | 81.5* | 95.8* | 71.3* | 82.8*
COc1cc(C=C2C(=O)c3ccccc3C2=O)ccc1O | 18.0 | 2.5 | -9.6 | 93.3* | 93.7* | 13.1 | 90.6* | 97.3* | 79.8* | 60.8*
COc1cccc(C(=O)O/N=C(\N)c2ccccn2)c1 | 3.7 | 3.0 | 97.1* | 95.0* | 98.2* | 97.4* | 97.9* | 102.2* | 98.3* | 97.7*
COc1ccccc1OCCNC(=O)Cc1ccc(S(=O)(=O)N2CCOCC2)s1 | 5.7 | -2.4 | 5.9 | 0.2 | 1.5 | x | x | x | x | x
O=C(CCN1C(=O)/C(=C/c2ccccc2Cl)SC1=S)Nc1cccnc1 | 22.9 | 4.9 | 3.6 | 5.2 | 1.3 | x | x | x | x | x
COc1ccc2cc(C#N)c(SCC(=O)N3CCCC3)nc2c1 | -255.3 | -26.9 | -13.5 | 3.1 | -3.0 | x | x | x | x | x
CC(C)NC(=O)c1ccc2c(c1)N(CC(=O)N1CCCCC1)C(=O)C(C)(C)O2 | 15.3 | 1.9 | -18.2 | 7.3 | 0.5 | x | x | x | x | x
CCCC(=O)N1CCC1(C)C(=O)NS(=O)(=O)c1ccc(C(C)(C)C)cc1 (stereo not drawn) | 5.8 | -1.6 | x | x | x | x | x | x | x | x
C(=C\c1ccco1)/c1nc2ccccc2[nH]1 | -347.7 | -30.4 | -10.6 | 10.3 | -0.7 | x | x | x | x | x
COc1ccc(NC(=O)Nc2ccc3c(c2)CC(=O)N([C@H](C)CO)C[C@H](C)[C@H](CN(C)Cc2ccc(C(=O)O)cc2)O3)cc1 | 4.3 | 1.8 | -7.1 | 3.3 | -6.7 | x | x | x | x | x
Cc1ccc(CCNC(=O)c2coc3nc4ccccc4nc23)cc1 | -493.4 | 9.6 | 3.0 | -7.6 | -5.2 | x | x | x | x | x
c1ccc(-c2ncc3c(ccc4ccccc43)n2)cc1 | 2.9 | 1.9 | 67.7* | 41.0 | 89.7* | 16.8 | 16.9 | 27.7 | 19.8 | 5.6
O=C(COC(=O)c1cccnc1Cl)c1ccc(Cl)cc1Cl | 7.3 | 0.4 | 84.7* | -3.2 | 67.0* | 45.4 | 36.5 | 88.5* | 77.7* | 74.2*
CC(C)c1cc(C(=O)Nc2cccc(Cl)c2)no1 | 17.6 | 2.2 | 89.0* | 88.6* | 90.9* | 94.4* | 95.9* | 101.7* | 91.7* | 87.6*
CCn1cc(C(=O)N2CCCC(C(=O)c3cccc(C(F)(F)F)c3)C2)cn1 (stereo not drawn) | 21.7 | 2.5 | x | x | x | x | x | x | x | x
CCOC(=O)Cc1cnc(NC(=O)CSc2nc(C)c(CC)c(=O)[nH]2)s1 | 7.3 | 0.7 | 2.9 | -0.5 | -3.4 | x | x | x | x | x
Cc1ccc(NC(=O)CSc2nc(-c3ccco3)nc3cc(=O)[nH]n23)c(Cl)c1 | -10.1 | -0.7 | -7.6 | -10.2 | 9.3 | x | x | x | x | x
NC(=O)c1ccccc1NC(=O)/C=C/c1c(Cl)cccc1Cl | 3.2 | 1.0 | 52.5* | -6.9 | 45.2 | -14.1 | -8.1 | 86.0* | 41.7 | 3.9
Cc1ccc(-c2nc3ccccn3c2NCc2ccc3c(c2)OCO3)cc1 | -298.3 | -33.7 | 50.7* | 0.6 | -4.1 | 29.3 | 19.6 | 42.9 | 26.5 | 40.2
O=C1C(=O)c2ccccc2C(O)=C1CCCCl | 20.7 | 2.7 | 55.0* | 26.3 | 8.3 | 52.9* | 66.3* | 13.3 | 8.0 | 1.1
SMILES | SENP8 block-1 | SENP1 inh | SENP6 inh | SENP8 block-2 | SENP7 inh | SENP8 conf | SENP6 confirm | SENP7 conf | Casp3 SENP sel | SENP luc ctr
Cc1cccc2c(=O)n3c(cc12)-c1[nH]c2ccccc2c1CC3 | i | -134.5 | x | x | x | x | x | x | x | x
C=CCn1c(O)c(N=Nc2ccccc2O)c2ccccc21 | 17.0 | 34.3 | -5.8 | -7.7 | 8.6 | x | x | x | x | x
CC(C)(C)NCCCCOc1ccccc1F | 5.5 | -0.5 | 5.5 | -3.9 | 84.2* | 16.2 | 0.5 | -2.9 | -1.3 | -3.3
CCN(CC)c1ccc(NC(=O)Nc2ccccc2)cc1 | 11.7 | -0.9 | 83.4* | 63.7* | 64.8* | 36.1 | 71.0* | 88.1* | 76.5* | 52.1*
COC(=O)C1=CN(c2ccc(Oc3ccccc3)cc2)C(N)=C(C#N)C1c1ccccc1 (stereo not drawn) | -68.5 | -9.6 | x | x | x | x | x | x | x | x
COc1ccc(C2=NN(C(C#N)c3ccc(OC)c(OC)c3)C(c3ccccc3)C2)cc1 (stereo not drawn) | -1.8 | -19.3 | 74.6* | 28.8 | 65.3* | 6.5 | 2.8 | 22.6 | 23.9 | 20.7
COc1ccc(OC)c(NC(=O)/C=C/c2ccc(S(=O)(=O)N3CCOCC3)cc2)c1 | 20.8 | 0.2 | 4.8 | 0.6 | -6.2 | x | x | x | x | x
COc1ccc(S(=O)(=O)NCCC(C)C)cc1OC | -4.3 | -1.5 | -5.4 | -8.1 | 88.4* | 14.2 | 12.8 | 9.0 | 1.8 | 2.8
O=C(Nc1ccc2ccccc2c1)c1ccc(Cl)cc1 | 9.0 | 0.3 | 41.0 | -2.5 | 50.9* | -8.2 | 15.2 | 32.9 | 67.2* | 12.9
CCC(=O)Oc1ccc(C(=O)Nc2ccc3c(c2)OCO3)cc1 | -7.4 | 0.6 | 64.3* | 33.9 | 73.2* | 37.1 | 56.1* | 62.1* | 71.3* | 16.9
O=C(O)c1ccc(OCC(F)(F)F)nc1 | 17.5 | 1.2 | -9.2 | -10.1 | 11.8 | x | x | x | x | x
O=C(CCN1C(=O)/C(=C/c2ccccc2Cl)SC1=S)NN1CCOCC1 | 14.4 | 3.0 | 37.1 | 45.3 | 51.7* | 7.7 | 7.6 | 8.0 | 16.1 | 3.5
COC(=O)c1ccccc1-c1ccc(/C=C2\C(=O)N(c3ccccc3)N=C2c2ccccc2)o1 | 26.7 | 1.2 | 52.9* | 9.4 | 13.0 | 11.1 | 6.5 | -3.9 | -0.2 | 0.0
Cc1ccccc1C(=O)Nc1ccc(Br)cn1 | 5.7 | 1.1 | 59.2* | 39.4 | 51.3* | 7.1 | 40.0 | 79.1* | 63.3* | 16.5
CC1Cc2ccccc2N1C(=O)CN(C)CC(=O)Nc1ccc(F)cc1 (stereo not drawn) | 8.7 | -0.4 | 2.3 | -0.2 | -1.8 | x | x | x | x | x
Cc1ccc(N=Cc2c(O)c3ccccc3oc2=O)c(C)c1 | -152.0 | -29.9 | 42.4 | 45.6 | 85.8* | 53.3* | 52.1* | 34.9 | 43.9 | 1.8
CNC(=O)COc1ccc(S(=O)(=O)N2CCCC2)cc1 | 22.8 | 3.3 | -30.1 | -0.5 | -4.9 | x | x | x | x | x
